In brackets after ≈: the same amount, converted by molar mass.
Columns and labels:
KB [1] = assay: Cytotoxicity against human KB cells at 20 ug/mL; type: functional
[2] = Cytotoxicity against human BC1 cells at 20 ug/mL; type: functional
Vero [3] = assay: Cytotoxicity against african green monkey Vero cells at 20 ug/mL; type: functional; conditions: Chlorocebus sabaeus
Plasmodium falciparum = assay: Antimalarial activity against Plasmodium falciparum K1 by [3H]hypoxanthine uptake; type: functional, organism-based
Outline: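 P. falciparum K1 (multidrug-resistant) asexual erythrocytic stages were kept in continuous in vitro culture. Activity was measured by a microculture radioisotope method. EC50 is the concentration giving 50% reduction in parasite growth, read as in vitro [3H]hypoxanthine uptake.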

KB [4] = assay: Cytotoxicity against human KB cells; type: functional, cell-based
[5] = Cytotoxicity against human BC1 cells; type: functional, cell-based
Vero [6] = assay: Cytotoxicity against african green monkey Vero cells; type: functional, cell-based, Chlorocebus sabaeus

C[C@@H]1CC[C@H]2[C@@H](C)C(=O)O[C@@H]3O[C@@]4(C)CC[C@@H]1[C@]32OO4 [ARTEMISININ]
inhibition at 20 µg/mL (KB [1]): < 50% | inhibition at 20 µg/mL [2]: < 50% | inhibition at 20 µg/mL (Vero [3]): < 50%

CC1=C[C@H]2O[C@@H]3C[C@H]4OC(=O)/C=C\C=C\[C@H]([C@@H](C)O)OCC[C@@H](C)[C@H](O)C(=O)OC[C@@]2(CC1)[C@]4(C)[C@]31CO1 [RORIDIN A]
EC50 (Plasmodium falciparum): 0.31 ng/mL (≈ 0.582 nM) | EC50 (KB [4]): 1 ng/mL (≈ 1.88 nM) | EC50 [5]: 5 ng/mL (≈ 9.39 nM) | EC50 (Vero [6]): 1.7 ng/mL (≈ 3.19 nM)

CC1=C[C@H]2O[C@@H]3C[C@H]4OC(=O)/C=C\C=C\C(=O)OCC[C@@H](C)[C@H](O)C(=O)OC[C@@]2(CC1)[C@]4(C)[C@]31CO1 [VERRUCARIN A]
EC50 (Plasmodium falciparum): 0.9 ng/mL (≈ 1.79 nM) | EC50 (KB [4]): 1.2 ng/mL (≈ 2.39 nM) | EC50 [5]: 4.2 ng/mL (≈ 8.36 nM) | EC50 (Vero [6]): 1.1 ng/mL (≈ 2.19 nM)

CC1=C[C@H]2O[C@@H]3C[C@H]4OC(=O)/C=C\C=C\[C@H]([C@@H](C)O)OCC/C(C)=C/C(=O)OC[C@@]2(CC1)[C@]4(C)[C@]31CO1 [RORIDIN E]
EC50 (Plasmodium falciparum): 0.15 ng/mL (≈ 0.291 nM) | EC50 (KB [4]): 0.5 ng/mL (≈ 0.972 nM) | EC50 [5]: 0.7 ng/mL (≈ 1.36 nM) | EC50 (Vero [6]): 0.4 ng/mL (≈ 0.777 nM)

CC1=C[C@H]2O[C@@H]3C[C@H]4OC(=O)/C=C\C=C\C(=O)OCC/C(C)=C/C(=O)OC[C@@]2(CC1)[C@]4(C)[C@]31CO1 [VERRUCARIN J]
EC50 (Plasmodium falciparum): 0.2 ng/mL (≈ 0.413 nM) | EC50 (KB [4]): 3.9 ng/mL (≈ 8.05 nM) | EC50 [5]: 14 ng/mL (≈ 28.9 nM) | EC50 (Vero [6]): 1.2 ng/mL (≈ 2.48 nM)

CC(=O)O[C@H](C)[C@H]1/C=C/C=C\C(=O)O[C@@H]2C[C@H]3O[C@@H]4C=C(C)CC[C@]4(COC(=O)/C=C(\C)CCO1)[C@]2(C)[C@]31CO1 [RORIDIN E ACETATE]
EC50 (Plasmodium falciparum): 0.06 ng/mL | EC50 (KB [4]): 14 ng/mL | EC50 [5]: 15 ng/mL | EC50 (Vero [6]): 4.1 ng/mL

— ChEMBL document CHEMBL1158025, “Antimalarial activity of macrocyclic trichothecenes isolated from the fungus Myrothecium verrucaria” (J Nat Prod, 1999)
